Data: ChEMBL document CHEMBL4354843, “Structure-Based Design of a Potent and Selective Covalent Inhibitor for SRC Kinase That Targets a P-Loop Cysteine” (J Med Chem, 2020)

What was measured:
[1] = molecular target: Activin receptor type-2A (Homo sapiens) (UniProt P27037); assay: Binding affinity to wild-type human ACVR2A (V171 to T499 residues) expressed in bacterial expression system assessed as residual binding level at 1 uM by Kinomescan method relative to control
Method in brief: (§1)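 Active-site-directed KinomeScan competition binding panel covering 468 kinases, compound tested at 1 μM. Each readout is the kinase signal remaining with compound, expressed as a percentage of the DMSO control. […]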

[2] = molecular target: RAC-gamma serine/threonine-protein kinase (Homo sapiens) (UniProt Q9Y243); assay: Binding affinity to wild-type human partial length AKT3 expressed in bacterial expression system assessed as residual binding level at 1 uM by Kinomescan method relative to control
[3] = molecular target: 5'-AMP-activated protein kinase catalytic subunit alpha-1 (Homo sapiens) (UniProt Q13131); assay: Binding affinity to wild-type human partial length AMPK alpha1 (M1 to E306 residues) expressed in bacterial expression system assessed as residual binding level at 1 uM by Kinomescan method relative to control
[4] = molecular target: Aurora kinase C (Homo sapiens) (UniProt Q9UQB9); assay: Binding affinity to wild-type human full length AURKC (M1 to S275 residues) expressed in bacterial expression system assessed as residual binding level at 1 uM by Kinomescan method relative to control
Method in brief: (§2)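 KinomeScan, an active site-directed competition binding panel of 468 kinases. The test compound was at 1 μM. The readout is remaining kinase binding as a percentage of the DMSO control. Scores above 35% were treated as weak binding and not listed.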

[5] = molecular target: Calcium/calmodulin-dependent protein kinase type 1G (Homo sapiens) (UniProt Q96NX5); assay: Binding affinity to wild-type human partial length CAMK1G (M1 to A342 residues) expressed in bacterial expression system assessed as residual binding level at 1 uM by Kinomescan method relative to control
[6] = molecular target: Serine/threonine-protein kinase Chk1 (Homo sapiens) (UniProt O14757); assay: Binding affinity to wild-type human partial length CHEK1 (M1 to G289 residues) expressed in bacterial expression system assessed as residual binding level at 1 uM by Kinomescan method relative to control
[7] = molecular target: Casein kinase II subunit alpha (Homo sapiens) (UniProt P68400); assay: Binding affinity to wild-type human full length CSNK2A1 (M1 to Q391 residues) expressed in mammalian expression system assessed as residual binding level at 1 uM by Kinomescan method relative to control; method in brief: as §2
[8] = system: Epidermal growth factor receptor (Homo sapiens), P00533 [L858R]; assay: Binding affinity to human partial length EGFR L858R mutant (R669 to V1011 residues) expressed in bacterial expression system assessed as residual binding level at 1 uM by Kinomescan method relative to control
Method in brief: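 KinomeScan active site-directed competition binding panel (468 kinases), compound tested at 1 μM. Result expressed as remaining kinase signal versus DMSO control (percent of control).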

[9] = molecular target: Ephrin type-A receptor 7 (Homo sapiens) (UniProt Q15375); assay: Binding affinity to wild-type human partial length EPHA7 (Y608 to S912 residues) expressed in bacterial expression system assessed as residual binding level at 1 uM by Kinomescan method relative to control
[10] = molecular target: Fibroblast growth factor receptor 3 (Homo sapiens) (UniProt P22607); assay: Binding affinity to wild-type human partial length FGFR3 (R442 to S771 residues) expressed in bacterial expression system assessed as residual binding level at 1 uM by Kinomescan method relative to control
[11] = molecular target: G protein-coupled receptor kinase 3 (Homo sapiens) (UniProt P35626); assay: Binding affinity to wild-type human full length GRK3 (M1 to L688 residues) expressed in mammalian expression system assessed as residual binding level at 1 uM by Kinomescan method relative to control; method in brief: as §1
[12] = molecular target: Rhodopsin kinase GRK7 (Homo sapiens) (UniProt Q8WTQ7); assay: Binding affinity to wild-type human full length GRK7 (M1 to L553 residues) expressed in mammalian expression system assessed as residual binding level at 1 uM by Kinomescan method relative to control; method in brief: as §1
[13] = molecular target: Homeodomain-interacting protein kinase 1 (Homo sapiens) (UniProt Q86Z02); assay: Binding affinity to wild-type human partial length HIPK1 (M146 to I555 residues) expressed in mammalian expression system assessed as residual binding level at 1 uM by Kinomescan method relative to control
[14] = molecular target: Mitogen-activated protein kinase 8 (Homo sapiens) (UniProt P45983); assay: Binding affinity to wild-type human full length JNK1 (M1 to Q384 residues) expressed in mammalian expression system assessed as residual binding level at 1 uM by Kinomescan method relative to control; method in brief: as §2
[15] = molecular target: Mitogen-activated protein kinase kinase kinase 9 (Homo sapiens) (UniProt P80192); assay: Binding affinity to wild-type human partial length MLK1 (V88 to W426 residues) expressed in bacterial expression system assessed as residual binding level at 1 uM by Kinomescan method relative to control
[16] = molecular target: Serine/threonine-protein kinase pim-1 (Homo sapiens) (UniProt P11309); assay: Binding affinity to wild-type human partial length PIM1 (A15 to K313 residues) expressed in bacterial expression system assessed as residual binding level at 1 uM by Kinomescan method relative to control
[17] = molecular target: Serine/threonine-protein kinase PLK2 (Homo sapiens) (UniProt Q9NYY3); assay: Binding affinity to wild-type human partial length PLK2 (H58 to F354 residues) expressed in mammalian expression system assessed as residual binding level at 1 uM by Kinomescan method relative to control
[18] = molecular target: Serine/threonine-protein kinase D3 (Homo sapiens) (UniProt O94806); assay: Binding affinity to wild-type human partial length PRKD3 (S543 to E863 residues) expressed in bacterial expression system assessed as residual binding level at 1 uM by Kinomescan method relative to control
Method in brief: (§3)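 Active-site-directed competition binding panel of 468 kinases (KinomeScan), compound at 1 μM. The read-out is kinase remaining bound, given as a percentage of the DMSO control. […]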

[19] = molecular target: Serine/threonine-protein kinase SIK3 (Homo sapiens) (UniProt Q9Y2K2); assay: Binding affinity to wild-type human partial length QSK (A90 to L395 residues) expressed in mammalian expression system assessed as residual binding level at 1 uM by Kinomescan method relative to control; method in brief: as §3
[20] = molecular target: NUAK family SNF1-like kinase 2 (Homo sapiens) (UniProt Q9H093); assay: Binding affinity to wild-type human partial length SNARK (P22 to A333 residues) expressed in mammalian expression system assessed as residual binding level at 1 uM by Kinomescan method relative to control
[21] = molecular target: SRSF protein kinase 2 (Homo sapiens) (UniProt P78362); assay: Binding affinity to wild-type human full length SRPK2 (M1 to S686 residues) expressed in bacterial expression system assessed as residual binding level at 1 uM by Kinomescan method relative to control
[22] = molecular target: Serine/threonine-protein kinase 32B (Homo sapiens) (UniProt Q9NY57); assay: Binding affinity to wild-type human full length YANK2 (M1 to S414 residues) expressed in bacterial expression system assessed as residual binding level at 1 uM by Kinomescan method relative to control

C=CC(=O)Nc1ccccc1Nc1nc(Nc2ccc(N3CCN(C)CC3)cc2)ncc1C(=O)Nc1c(C)cccc1Cl
Activity [1]: 100% | Activity [2]: 100% | Activity [3]: 100% | Activity [4]: 98% | Activity [5]: 100% | Activity [6]: 100% | Activity [7]: 68% | Activity [8]: 62% | Activity [9]: 100% | Activity [10]: 100% | Activity [11]: 100% | Activity [12]: 100% | Activity [13]: 100% | Activity [14]: 88% | Activity [15]: 100% | Activity [16]: 100% | Activity [17]: 100% | Activity [18]: 99% | Activity [19]: 69% | Activity [20]: 100% | Activity [21]: 100% | Activity [22]: 100%
